From ChEMBL document CHEMBL4014343 (J Med Chem, 2017)
Calls of active or inactive are those of the source. The calls are words filed in the database; no cut-off is given here.

Experiments:
U-251 = assay: Growth inhibition of human U251 cells incubated for 48 hrs by sulforhodamine B assay; type: functional, cell-based
Outline: (§1)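 NCI-60 panel growth inhibition, run by the U.S. National Cancer Institute; GI50 values are means of two test series.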

[1] = biological target: Serine/threonine-protein kinase Chk2 (Homo sapiens) (UniProt O96017); assay: Inhibition of CHK2 (unknown origin) at 1 uM
Outline: (§2)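 Single-point profiling at 1 μM in a 22-kinase panel, performed externally by ProQinase; activity read as residual percent of control.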

UACC-257 = assay: Growth inhibition of human UACC257 cells incubated for 48 hrs by sulforhodamine B assay; type: functional, cell-based; outline: as §1
A549 = assay: Growth inhibition of human A549/ATCC cells incubated for 48 hrs by sulforhodamine B assay; type: functional, cell-based
Hs-578T = assay: Growth inhibition of human Hs 578T cells incubated for 48 hrs by sulforhodamine B assay; type: functional, cell-based
COLO 205 = assay: Growth inhibition of human COLO205 cells incubated for 48 hrs by sulforhodamine B assay; type: functional, cell-based
OVCAR-5 = assay: Growth inhibition of human OVCAR5 cells incubated for 48 hrs by sulforhodamine B assay; type: functional, cell-based
[2] = biological target: Cyclin-dependent kinase 1/cyclin B1 (Homo sapiens) (UniProt P06493+P14635); assay: Inhibition of recombinant human N-terminal GST/His6-tagged CDK1 (M1 to M297 residues)/Cyclin B1 (M1 to V433 residues) expressed in sf9 cells at 1 uM using RB-CTF as substrate by filter binding assay; outline: as §2
SK-MEL-2 = assay: Growth inhibition of human SK-MEL-2 cells incubated for 48 hrs by sulforhodamine B assay; type: functional, cell-based
OVCAR-3 = assay: Growth inhibition of human OVCAR3 cells incubated for 48 hrs by sulforhodamine B assay; type: functional, cell-based
OVCAR-8 = assay: Growth inhibition of human OVCAR8 cells incubated for 48 hrs by sulforhodamine B assay; type: functional, cell-based
PC-3 = assay: Growth inhibition of human PC3 cells incubated for 48 hrs by sulforhodamine B assay; type: functional, cell-based
NCI-H460 = assay: Growth inhibition of human NCI-H460 cells incubated for 48 hrs by sulforhodamine B assay; type: functional, cell-based
MDA-MB-468 = assay: Growth inhibition of human MDA-MB-468 cells incubated for 48 hrs by sulforhodamine B assay; type: functional, cell-based
TK-10 = assay: Growth inhibition of human TK10 cells incubated for 48 hrs by sulforhodamine B assay; type: functional, cell-based; outline: as §1
RPMI-8226 = assay: Growth inhibition of human RPMI8226 cells incubated for 48 hrs by sulforhodamine B assay; type: functional, cell-based
SF-539 = assay: Growth inhibition of human SF539 cells incubated for 48 hrs by sulforhodamine B assay; type: functional, cell-based
NCI-H322M = assay: Growth inhibition of human NCI-H322M cells incubated for 48 hrs by sulforhodamine B assay; type: functional, cell-based
EKVX = assay: Growth inhibition of human EKVX cells incubated for 48 hrs by sulforhodamine B assay; type: functional, cell-based
MCF7 [3] = assay: Induction of apoptosis in human MCF7 cells assessed as PARP cleavage after 6 hrs by immunoblot analysis; type: functional, cell-based
Outline: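 MCF7 in DMEM/10% FBS for 24 h, then treated 6 h; 0.1% DMSO as non-treated, Src inhibitor (10 μM) as positive control. Lysates (40 μg protein) on 10% SDS-PAGE, immunoblotted for PARP cleavage with ECL detection; β-actin loading control.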

[4] = biological target: Aurora kinase B (Homo sapiens) (UniProt Q96GD4); assay: Inhibition of human N-terminal GST/His6-tagged Aurora B (A2 to A344 residues) expressed in sf9 cells at 1 uM using tetra(LRRLSLG) as substrate by filter binding assay; outline: as §2
UACC-62 = assay: Growth inhibition of human UACC62 cells incubated for 48 hrs by sulforhodamine B assay; type: functional, cell-based; outline: as §1
MCF7 [5] = assay: Induction of apoptosis in human MCF7 cells at 0.5 uM after 24 hrs by Annexin V-FITC/propidium iodide staining based FACS analysis; type: functional, cell-based
Outline: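 MCF7 grown 24 h in DMEM/10% FBS/1% PS, exposed 24 h, pelleted, stained with FITC-annexin V in HEPES binding buffer (pH 7.4, 1.8 mM CaCl2) 15 min dark at rt, then PI 10 min, analysed by flow cytometry; bortezomib positive control.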

[6] = biological target: T1, Aurora kinase A (Homo sapiens) (UniProt O14965); assay: Inhibition of human N-terminal GST/His6-tagged Aurora A (M1 to S403 residues) expressed in baculovirus infected sf9 cells at 1 uM using tetra(LRRLSLG) as substrate by filter binding assay; outline: as §2
T1 sequence (whole entry): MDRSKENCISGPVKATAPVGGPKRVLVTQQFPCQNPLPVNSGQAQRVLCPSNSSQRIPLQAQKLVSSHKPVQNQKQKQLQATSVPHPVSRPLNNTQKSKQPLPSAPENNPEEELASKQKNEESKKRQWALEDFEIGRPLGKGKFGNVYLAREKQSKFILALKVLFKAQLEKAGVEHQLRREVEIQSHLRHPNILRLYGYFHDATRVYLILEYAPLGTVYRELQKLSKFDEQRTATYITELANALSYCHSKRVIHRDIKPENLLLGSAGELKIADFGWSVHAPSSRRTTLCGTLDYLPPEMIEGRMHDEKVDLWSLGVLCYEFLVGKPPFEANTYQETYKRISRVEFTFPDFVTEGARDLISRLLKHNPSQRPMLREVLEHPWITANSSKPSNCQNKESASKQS

ACHN = assay: Growth inhibition of human ACHN cells incubated for 48 hrs by sulforhodamine B assay; type: functional, cell-based
HOP-92 = assay: Growth inhibition of human HOP92 cells incubated for 48 hrs by sulforhodamine B assay; type: functional, cell-based
SK-MEL-28 = assay: Growth inhibition of human SK-MEL-28 cells incubated for 48 hrs by sulforhodamine B assay; type: functional, cell-based
IGROV-1 = assay: Growth inhibition of human IGROV1 cells incubated for 48 hrs by sulforhodamine B assay; type: functional, cell-based
[7] = biological target: T2, Insulin-like growth factor 1 receptor (Homo sapiens, UniProt P08069); assay: Inhibition of IGF1R in human MDA-MB-231 cells assessed as reduction in Akt phosphorylation at Ser473 residue after 24 hrs by immunoblot analysis; type: cell-based
Outline: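 Cells in their medium with 10% FBS exposed to rising concentrations for 24 h; whole-cell lysates immunoblotted for p-Akt (S473) and total Akt; PI3K inhibitor at 10 μM as positive control.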

[8] = biological target: T2, Insulin-like growth factor 1 receptor; assay: Inhibition of IGF1R phosphorylation at Tyr1161 residue in human MCF7 cells at 1 uM after 1 hr by Hoechst 33258 staining based immunohistochemical analysis; type: cell-based
Outline: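 MCF7 treated 1 h (test agent 1 μM; PI3K inhibitor 10 μM; 0.1% DMSO mock), fixed in 4% PFA 15 min, permeabilised/blocked, anti-p-IGF-1R Y1161 (1:200) overnight at 4 °C, Alexa 594 secondary 1 h, nuclei with Hoechst 33258 (1 μg/mL).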

[9] = biological target: T2, Insulin-like growth factor 1 receptor; assay: Inhibition of IGF1R in human MCF7 cells assessed as reduction in Akt phosphorylation at Ser473 residue at 1 uM after 15 mins by immunoblot analysis; type: cell-based
Outline: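 MCF7 exposed to 1 μM and harvested at 15 min, 30 min, 1, 4 and 6 h; lysates immunoblotted with p-Akt (S473) antibody.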

CN1CCN(CCO/N=C2/C(=C3/C(=O)Nc4ccccc43)Nc3ccccc32)CC1
growth inhibition (GI) (U-251): Active | inhibition [1]: inactive | growth inhibition (GI) (UACC-257): Active | growth inhibition (GI) (A549): Active | growth inhibition (GI) (Hs-578T): Active | growth inhibition (GI) (COLO 205): Active | growth inhibition (GI) (OVCAR-5): Active | inhibition [2]: inactive | growth inhibition (GI) (SK-MEL-2): Active | growth inhibition (GI) (OVCAR-3): Active | growth inhibition (GI) (OVCAR-8): Active | growth inhibition (GI) (PC-3): Active | growth inhibition (GI) (NCI-H460): Active | growth inhibition (GI) (MDA-MB-468): Active | growth inhibition (GI) (TK-10): Active | growth inhibition (GI) (RPMI-8226): Active | growth inhibition (GI) (SF-539): Active | growth inhibition (GI) (NCI-H322M): Active | growth inhibition (GI) (EKVX): Active | Activity (MCF7 [3]): Active | inhibition [4]: inactive | growth inhibition (GI) (UACC-62): Active | Activity (MCF7 [5]): Active | inhibition [6]: inactive | growth inhibition (GI) (ACHN): Active | growth inhibition (GI) (HOP-92): Active | growth inhibition (GI) (SK-MEL-28): Active | growth inhibition (GI) (IGROV-1): Active | inhibition [7]: Dose-dependent effect | inhibition [8]: Active | inhibition [9]: Active
